Assay results as given in ChEMBL document CHEMBL1139138, “Pyrrolidine-constrained phenethylamines: The design of potent, selective, and pharmacologically efficacious dipeptidyl peptidase IV (DPP4) inhibitors from a lead-like screening hit” (Bioorg Med Chem Lett, 2007).

Assays:
[1] = Half life in rat liver microsome; format: ADME; details: liver microsomes
Outline: (§1)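 Stability on incubation with rat or human liver microsomes, expressed as half-life.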

[2] = Half life in human liver microsome; format: ADME; details: liver microsomes; outline: as §1
Cytochrome P450 2D6 = Cytochrome P450 2D6 (Homo sapiens, UniProt P10635); assay: Inhibition of CYP2D6; format: ADME
Cytochrome P450 2D6, sequence (P10635 whole entry): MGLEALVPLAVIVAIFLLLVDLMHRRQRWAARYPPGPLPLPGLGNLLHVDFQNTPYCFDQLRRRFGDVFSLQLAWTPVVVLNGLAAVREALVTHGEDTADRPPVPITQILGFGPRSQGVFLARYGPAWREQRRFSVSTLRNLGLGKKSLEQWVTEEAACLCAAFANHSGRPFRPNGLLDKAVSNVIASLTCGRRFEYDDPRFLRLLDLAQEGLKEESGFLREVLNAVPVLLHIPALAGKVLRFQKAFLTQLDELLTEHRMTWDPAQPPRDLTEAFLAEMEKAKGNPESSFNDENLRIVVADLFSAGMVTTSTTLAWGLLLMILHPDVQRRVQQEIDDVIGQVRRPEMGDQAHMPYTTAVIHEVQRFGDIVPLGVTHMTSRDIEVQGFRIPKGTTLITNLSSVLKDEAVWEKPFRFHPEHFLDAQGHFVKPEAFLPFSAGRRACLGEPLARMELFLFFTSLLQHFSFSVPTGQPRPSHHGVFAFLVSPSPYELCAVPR

[3] = Cmax in Sprague-Dawley rat at 5 mg/kg, po; format: ADME, organism-based; design: dose 5 mg/kg, route oral; details: in vivo
Outline: (§2)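 Pharmacokinetics in rat dosed at 5 mg/kg and in dog and monkey dosed at 2.5 mg/kg. Cmax, t1/2 (terminal) and AUC were taken from oral dosing. F is oral bioavailability. Vss is volume of distribution at steady state.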

Prolyl endopeptidase = biological target: T1, Prolyl endopeptidase (Homo sapiens, UniProt P48147); assay: Inhibition of human POP
T1 sequence (P48147 whole entry): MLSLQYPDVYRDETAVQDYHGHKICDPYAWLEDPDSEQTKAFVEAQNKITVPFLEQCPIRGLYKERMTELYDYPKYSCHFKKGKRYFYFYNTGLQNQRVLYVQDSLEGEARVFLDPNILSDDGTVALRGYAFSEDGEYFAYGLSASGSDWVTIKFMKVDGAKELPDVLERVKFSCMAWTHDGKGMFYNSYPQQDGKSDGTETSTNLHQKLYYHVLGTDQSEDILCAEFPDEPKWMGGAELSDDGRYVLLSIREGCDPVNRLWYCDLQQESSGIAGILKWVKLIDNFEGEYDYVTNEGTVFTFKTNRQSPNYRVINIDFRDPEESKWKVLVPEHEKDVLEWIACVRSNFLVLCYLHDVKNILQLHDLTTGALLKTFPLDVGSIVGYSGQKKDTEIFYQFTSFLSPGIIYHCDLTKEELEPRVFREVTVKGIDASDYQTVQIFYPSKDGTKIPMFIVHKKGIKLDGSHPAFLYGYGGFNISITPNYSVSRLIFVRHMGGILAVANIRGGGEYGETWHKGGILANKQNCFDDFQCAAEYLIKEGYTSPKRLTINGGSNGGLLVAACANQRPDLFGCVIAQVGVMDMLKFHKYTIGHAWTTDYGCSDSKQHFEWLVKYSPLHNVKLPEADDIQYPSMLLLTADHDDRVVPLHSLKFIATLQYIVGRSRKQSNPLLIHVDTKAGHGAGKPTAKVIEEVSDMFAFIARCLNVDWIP

Dipeptidyl peptidase 4 [4] = biological target: T2, Dipeptidyl peptidase 4 (Homo sapiens, UniProt P27487); assay: Inhibition of human DPP4 by tight binding assay
T2 sequence (P27487 whole entry): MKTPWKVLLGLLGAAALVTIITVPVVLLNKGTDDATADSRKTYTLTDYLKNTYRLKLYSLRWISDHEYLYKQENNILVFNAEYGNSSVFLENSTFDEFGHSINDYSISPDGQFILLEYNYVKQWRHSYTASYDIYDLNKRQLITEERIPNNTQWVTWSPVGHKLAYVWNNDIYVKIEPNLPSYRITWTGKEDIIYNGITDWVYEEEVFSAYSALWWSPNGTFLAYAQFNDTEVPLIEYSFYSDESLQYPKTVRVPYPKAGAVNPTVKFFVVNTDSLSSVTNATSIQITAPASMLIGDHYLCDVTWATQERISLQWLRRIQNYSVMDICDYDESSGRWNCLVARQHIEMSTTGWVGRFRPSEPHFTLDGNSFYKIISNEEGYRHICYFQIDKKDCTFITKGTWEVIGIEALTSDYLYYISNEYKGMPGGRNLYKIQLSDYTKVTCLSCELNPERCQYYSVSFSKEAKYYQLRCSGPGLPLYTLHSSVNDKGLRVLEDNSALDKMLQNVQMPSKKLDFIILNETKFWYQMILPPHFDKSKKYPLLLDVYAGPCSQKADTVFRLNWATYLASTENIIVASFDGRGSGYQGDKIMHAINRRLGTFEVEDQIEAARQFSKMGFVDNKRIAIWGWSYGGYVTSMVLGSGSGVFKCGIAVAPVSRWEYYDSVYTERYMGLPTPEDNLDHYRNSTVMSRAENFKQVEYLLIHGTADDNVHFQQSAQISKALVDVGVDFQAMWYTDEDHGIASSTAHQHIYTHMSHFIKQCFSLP

[5] = Plasma clearance in Sprague-Dawley rat at 5 mg/kg, po; format: ADME, organism-based; design: dose 5 mg/kg, route oral; outline: as §2
Cytochrome P450 3A4 = Cytochrome P450 3A4 (Homo sapiens, UniProt P08684); assay: Inhibition of CYP3A4; format: ADME
Cytochrome P450 3A4, sequence (P08684 whole entry): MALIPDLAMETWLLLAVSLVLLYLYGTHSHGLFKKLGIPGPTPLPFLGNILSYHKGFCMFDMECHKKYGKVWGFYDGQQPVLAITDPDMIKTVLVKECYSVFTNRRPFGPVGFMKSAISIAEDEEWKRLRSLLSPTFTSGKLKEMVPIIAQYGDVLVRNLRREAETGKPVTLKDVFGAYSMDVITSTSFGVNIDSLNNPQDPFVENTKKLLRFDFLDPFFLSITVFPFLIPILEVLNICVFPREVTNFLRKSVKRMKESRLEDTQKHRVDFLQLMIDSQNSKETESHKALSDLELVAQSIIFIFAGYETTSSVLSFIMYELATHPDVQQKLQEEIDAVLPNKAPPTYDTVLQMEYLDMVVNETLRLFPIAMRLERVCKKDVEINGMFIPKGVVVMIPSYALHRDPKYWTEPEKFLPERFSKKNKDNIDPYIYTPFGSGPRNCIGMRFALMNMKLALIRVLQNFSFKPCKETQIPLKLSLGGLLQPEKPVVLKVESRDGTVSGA

Cytochrome P450 2C9 = Cytochrome P450 2C9 (Homo sapiens, UniProt P11712); assay: Inhibition of CYP2C9; format: ADME
Cytochrome P450 2C9, sequence (P11712 whole entry): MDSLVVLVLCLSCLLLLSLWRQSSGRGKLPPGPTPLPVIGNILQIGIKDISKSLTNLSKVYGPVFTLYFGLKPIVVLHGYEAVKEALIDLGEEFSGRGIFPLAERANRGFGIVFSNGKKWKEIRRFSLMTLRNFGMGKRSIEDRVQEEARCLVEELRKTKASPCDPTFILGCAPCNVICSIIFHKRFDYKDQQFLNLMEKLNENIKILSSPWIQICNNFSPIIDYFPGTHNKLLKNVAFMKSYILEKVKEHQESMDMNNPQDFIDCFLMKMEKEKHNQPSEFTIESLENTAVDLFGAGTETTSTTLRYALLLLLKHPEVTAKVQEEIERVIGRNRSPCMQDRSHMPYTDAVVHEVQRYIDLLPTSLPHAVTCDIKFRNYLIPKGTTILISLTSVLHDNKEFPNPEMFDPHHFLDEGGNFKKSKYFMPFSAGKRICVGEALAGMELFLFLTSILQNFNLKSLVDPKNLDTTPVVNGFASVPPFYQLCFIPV

Rattus norvegicus [6] = assay: Volume of distribution at steady state in Sprague-Dawley rat at 5 mg/kg, po; format: ADME, organism-based; design: dose 5 mg/kg, route oral; details: in vivo; outline: as §2
Rattus norvegicus [7] = assay: AUC in Sprague-Dawley rat at 5 mg/kg, po; format: ADME, organism-based, Plasma; design: dose 5 mg/kg, route oral; details: in vivo; outline: as §2
[8] = Oral bioavailability in Sprague-Dawley rat at 5 mg/kg, po; format: ADME, organism-based; details: in vivo; outline: as §2
Prolyl endopeptidase FAP = biological target: T3, Prolyl endopeptidase FAP (Homo sapiens, UniProt Q12884); assay: Inhibition of human FAPalpha
T3 sequence (Q12884 whole entry): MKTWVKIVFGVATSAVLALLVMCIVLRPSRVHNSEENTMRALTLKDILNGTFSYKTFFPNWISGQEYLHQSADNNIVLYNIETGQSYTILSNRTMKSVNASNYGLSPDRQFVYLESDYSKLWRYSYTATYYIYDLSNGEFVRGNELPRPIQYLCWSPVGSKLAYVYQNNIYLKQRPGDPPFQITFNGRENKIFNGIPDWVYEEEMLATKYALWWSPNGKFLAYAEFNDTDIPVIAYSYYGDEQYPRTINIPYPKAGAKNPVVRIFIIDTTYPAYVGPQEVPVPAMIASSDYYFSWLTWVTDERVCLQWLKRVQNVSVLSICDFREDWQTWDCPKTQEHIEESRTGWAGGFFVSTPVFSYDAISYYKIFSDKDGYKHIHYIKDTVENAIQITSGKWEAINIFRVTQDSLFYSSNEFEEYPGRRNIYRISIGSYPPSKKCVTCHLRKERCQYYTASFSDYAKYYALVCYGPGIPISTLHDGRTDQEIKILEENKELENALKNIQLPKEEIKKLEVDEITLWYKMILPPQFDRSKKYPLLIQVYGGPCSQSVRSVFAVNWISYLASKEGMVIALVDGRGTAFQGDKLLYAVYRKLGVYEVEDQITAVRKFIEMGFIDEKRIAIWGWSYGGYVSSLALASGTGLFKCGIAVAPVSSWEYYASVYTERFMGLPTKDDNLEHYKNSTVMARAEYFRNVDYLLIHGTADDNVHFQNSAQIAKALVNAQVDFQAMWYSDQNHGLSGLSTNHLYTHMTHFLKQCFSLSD

[9] = Half life in Sprague-Dawley rat at 5 mg/kg, po; format: ADME, organism-based; design: dose 5 mg/kg, route oral; details: in vivo; outline: as §2
Dipeptidyl peptidase 4 [10] = biological target: T2, Dipeptidyl peptidase 4; assay: Inhibition of human DPP4 in presence of rat plasma protein; format: cell-free
Canis familiaris = assay: AUC in dog at 2.5 mg/kg, po; format: ADME, organism-based, Canis lupus familiaris, Plasma; design: dose 2.5 mg/kg, route oral; details: in vivo; outline: as §2
Rattus norvegicus [11] = assay: Reduction of glucose level in ZDF rat at 3 mg/kg, po […]; format: functional; design: scale not given: the % may be the effect or the level left
Outline: (§3)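 Female Zucker diabetic fatty rats, 10 weeks old, fasted overnight (n = 10/group). They were dosed orally with vehicle or inhibitor at 0.3, 1 or 3 mg/kg at t = −240 min and allowed to feed at t = 0. Blood glucose lowering was measured relative to vehicle.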

[12] = Plasma concentration in ZDF rat at 1 mg/kg after 240 mins; format: ADME, organism-based; design: dose 1 mg/kg
Outline: (§4)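 Female ZDF rats, 10 weeks old, fasted overnight and dosed orally at 1 mg/kg four hours before feeding (t = 0). Plasma drug concentration and the matching plasma DPP4 inhibition were determined at t = 0 and t = 240 min.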

[13] = Oral bioavailability in dog at 2.5 mg/kg, po; format: ADME, organism-based, Canis lupus familiaris; details: in vivo; outline: as §2
[14] = Plasma clearance in dog at 2.5 mg/kg, po; format: ADME, organism-based, Canis lupus familiaris; design: dose 2.5 mg/kg, route oral; outline: as §2
Rattus norvegicus [15] = assay: Reduction of glucose level in ZDF rat at 1 mg/kg, po […]; format: functional; design: scale not given: the % may be the effect or the level left; outline: as §3
[16] = Half life in dog at 2.5 mg/kg, po; format: ADME, organism-based, Canis lupus familiaris; design: dose 2.5 mg/kg, route oral; details: in vivo; outline: as §2
Rattus norvegicus [17] = assay: Inhibition of DPP4 in ZDF rat at 1 mg/kg after 240 mins; format: functional; details: 4 h; outline: as §4
[18] = Cmax in dog at 2.5 mg/kg, po; format: ADME, organism-based, Canis lupus familiaris; design: dose 2.5 mg/kg, route oral; details: in vivo; outline: as §2
Rattus norvegicus [19] = assay: Reduction of glucose level in ZDF rat at 0.3 mg/kg, po by […]; format: functional; design: scale not given: the % may be the effect or the level left; outline: as §3
Dipeptidyl peptidase 9 = Dipeptidyl peptidase 9 (Homo sapiens, UniProt Q86TI2); assay: Inhibition of human DPP9
Dipeptidyl peptidase 9, sequence (Q86TI2 whole entry): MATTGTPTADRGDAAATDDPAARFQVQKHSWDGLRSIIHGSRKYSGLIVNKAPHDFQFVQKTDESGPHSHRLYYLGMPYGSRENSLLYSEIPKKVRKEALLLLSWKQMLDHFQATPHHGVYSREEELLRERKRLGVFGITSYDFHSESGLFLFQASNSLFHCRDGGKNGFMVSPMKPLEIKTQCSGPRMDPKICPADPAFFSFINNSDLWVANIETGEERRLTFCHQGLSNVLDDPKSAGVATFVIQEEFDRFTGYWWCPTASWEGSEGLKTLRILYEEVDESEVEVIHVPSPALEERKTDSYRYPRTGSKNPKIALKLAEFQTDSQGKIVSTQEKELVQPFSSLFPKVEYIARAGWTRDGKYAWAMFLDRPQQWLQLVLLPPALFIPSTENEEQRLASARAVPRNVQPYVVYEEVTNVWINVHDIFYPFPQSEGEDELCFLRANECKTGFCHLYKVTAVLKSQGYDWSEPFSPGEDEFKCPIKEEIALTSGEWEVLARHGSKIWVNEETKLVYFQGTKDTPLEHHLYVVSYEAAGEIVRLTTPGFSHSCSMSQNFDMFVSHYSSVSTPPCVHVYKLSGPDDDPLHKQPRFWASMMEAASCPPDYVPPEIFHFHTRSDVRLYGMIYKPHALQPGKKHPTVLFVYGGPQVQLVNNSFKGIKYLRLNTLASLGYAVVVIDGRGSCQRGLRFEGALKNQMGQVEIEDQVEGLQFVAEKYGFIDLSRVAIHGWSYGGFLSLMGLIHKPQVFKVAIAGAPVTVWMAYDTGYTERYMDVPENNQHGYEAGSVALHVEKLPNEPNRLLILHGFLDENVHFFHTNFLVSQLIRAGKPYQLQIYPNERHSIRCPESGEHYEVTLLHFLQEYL

Dipeptidyl peptidase 8 = Dipeptidyl peptidase 8 (Homo sapiens, UniProt Q6V1X1); assay: Inhibition of human DPP8
Dipeptidyl peptidase 8, sequence (Q6V1X1 whole entry): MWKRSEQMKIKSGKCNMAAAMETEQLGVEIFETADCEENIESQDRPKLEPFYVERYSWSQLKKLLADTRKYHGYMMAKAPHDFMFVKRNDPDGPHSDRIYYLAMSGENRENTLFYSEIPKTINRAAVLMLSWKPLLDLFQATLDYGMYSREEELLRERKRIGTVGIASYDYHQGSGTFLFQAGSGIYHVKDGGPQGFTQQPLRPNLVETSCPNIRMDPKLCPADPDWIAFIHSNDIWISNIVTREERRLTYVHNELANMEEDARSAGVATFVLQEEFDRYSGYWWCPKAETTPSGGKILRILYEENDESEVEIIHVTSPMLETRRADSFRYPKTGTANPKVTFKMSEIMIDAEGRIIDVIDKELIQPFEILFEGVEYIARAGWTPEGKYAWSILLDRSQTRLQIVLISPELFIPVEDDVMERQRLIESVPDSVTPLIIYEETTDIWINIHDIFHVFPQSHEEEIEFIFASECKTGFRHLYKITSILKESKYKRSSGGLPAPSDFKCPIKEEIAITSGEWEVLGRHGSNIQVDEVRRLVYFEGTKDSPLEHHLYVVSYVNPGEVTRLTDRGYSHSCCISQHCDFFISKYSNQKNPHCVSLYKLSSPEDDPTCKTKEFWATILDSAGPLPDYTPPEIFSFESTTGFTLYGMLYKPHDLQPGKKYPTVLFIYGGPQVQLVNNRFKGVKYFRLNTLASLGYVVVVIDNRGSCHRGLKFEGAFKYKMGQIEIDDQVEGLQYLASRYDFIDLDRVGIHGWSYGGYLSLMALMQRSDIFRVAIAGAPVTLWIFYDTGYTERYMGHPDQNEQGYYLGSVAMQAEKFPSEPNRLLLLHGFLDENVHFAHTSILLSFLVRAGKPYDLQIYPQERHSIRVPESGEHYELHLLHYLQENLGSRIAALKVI

NC1CN(c2ccnc(-c3ccsc3)n2)CC1c1ccc(Cl)cc1Cl (racemic)
half-life [1]: > 3 h | half-life [2]: > 3 h

Cl.NC1CN(c2cc(-c3ccsc3)ncn2)CC1c1cc(F)c(F)cc1F (stereo unspecified)
half-life [1]: > 3 h | IC50 (Cytochrome P450 2D6): 1.1 µM | half-life [2]: > 3 h

CCNC(=O)N1CC(N)C(c2ccc(Cl)cc2Cl)C1 (racemic)
half-life [1]: > 3 h | half-life [2]: > 3 h

NC1CN(c2cc(-c3ccccc3)ncn2)CC1c1cc(F)c(F)cc1F (stereo unspecified)
half-life [1]: > 3 h | half-life [2]: > 3 h

NC1CN(c2nccc(-c3ccsc3)n2)CC1c1ccc(Cl)cc1Cl (racemic)
half-life [1]: > 3 h | half-life [2]: > 3 h

NC1CN(c2cc(-c3cccc(S(=O)(=O)N4CCOCC4)c3)ncn2)CC1c1cc(F)c(F)cc1F (stereo unspecified)
Cmax [3]: 347 ng/mL | half-life [1]: > 3 h | Ki (Prolyl endopeptidase): > 30 µM | Ki (Dipeptidyl peptidase 4 [4]): 0.0032 µM | CL/F [5]: 34.8 mL/min/kg | IC50 (Cytochrome P450 3A4): > 10 µM | IC50 (Cytochrome P450 2D6): > 10 µM | IC50 (Cytochrome P450 2C9): > 10 µM | Vdss (Rattus norvegicus [6]): 1.84 L/kg | AUC (Rattus norvegicus [7]): 515 ng·h/mL | bioavailability [8]: 21% | half-life [2]: > 3 h | Ki (Prolyl endopeptidase FAP): > 30 µM | half-life [9]: 1.1 h | Ki (Dipeptidyl peptidase 4 [10]): 0.0017 µM

CCOC(=O)N1CC(N)C(c2ccc(Cl)cc2Cl)C1 (racemic)
half-life [1]: > 3 h | half-life [2]: > 3 h

NC1CN(c2cc(-c3ccsc3)ncn2)CC1c1cc(F)c(F)cc1F (racemic)
half-life [1]: > 3 h | IC50 (Cytochrome P450 3A4): > 10 µM | IC50 (Cytochrome P450 2D6): 0.098 µM | IC50 (Cytochrome P450 2C9): > 10 µM | half-life [2]: > 3 h

CS(=O)(=O)c1cc(F)cc(-c2cc(N3CC(N)C(c4cc(F)c(F)cc4F)C3)ncn2)c1 (stereo unspecified)
half-life [1]: > 3 h | half-life [2]: > 3 h

NC1CN(C(=O)NCc2cccc(F)c2)CC1c1ccc(Cl)cc1Cl (racemic)
half-life [1]: > 3 h | half-life [2]: > 3 h

CS(=O)(=O)c1cccc(-c2ncnc(N3CC(N)C(c4cc(F)c(F)cc4F)C3)n2)c1 (stereo unspecified)
AUC (Canis familiaris): 12200 ng·h/mL | Cmax [3]: 1970 ng/mL | half-life [1]: > 3 h | Ki (Prolyl endopeptidase): > 30 µM | Activity (Rattus norvegicus [11]): -37% | concentration at 4 h [12]: 373 ng/mL | CL/F [5]: 2.5 mL/min/kg | bioavailability [13]: 100% | CL/F [14]: 3.5 mL/min/kg | IC50 (Cytochrome P450 3A4): > 10 µM | Activity (Rattus norvegicus [15]): -39% | IC50 (Cytochrome P450 2D6): > 10 µM | half-life [16]: 14.9 h | inhibition in vivo at 1 mg/kg (Rattus norvegicus [17]): > 98% | IC50 (Cytochrome P450 2C9): > 10 µM | Vdss (Rattus norvegicus [6]): 1.15 L/kg | AUC (Rattus norvegicus [7]): 24400 ng·h/mL | bioavailability [8]: 74% | Cmax [18]: 691 ng/mL | half-life [2]: > 3 h | Ki (Prolyl endopeptidase FAP): > 30 µM | Activity (Rattus norvegicus [19]): -32% | half-life [9]: 5.5 h

NC1CN(c2cc(-c3cccc(C(=O)O)c3)ncn2)CC1c1cc(F)c(F)cc1F (stereo unspecified)
Cmax [3]: 176 ng/mL | Ki (Dipeptidyl peptidase 9): > 3 µM | half-life [1]: > 3 h | Ki (Prolyl endopeptidase): > 30 µM | CL/F [5]: 18.3 mL/min/kg | IC50 (Cytochrome P450 3A4): > 10 µM | IC50 (Cytochrome P450 2D6): > 10 µM | Ki (Dipeptidyl peptidase 8): > 3 µM | Vdss (Rattus norvegicus [6]): 1.78 L/kg | AUC (Rattus norvegicus [7]): 652 ng·h/mL | bioavailability [8]: 18% | half-life [2]: > 3 h | Ki (Prolyl endopeptidase FAP): > 30 µM | half-life [9]: 6.8 h

NC1CN(c2cc(-c3ccc(C(=O)O)cc3)ncn2)CC1c1cc(F)c(F)cc1F (stereo unspecified)
half-life [1]: > 3 h | half-life [2]: > 3 h

CN(C)C(=O)c1cccc(-c2cc(N3CC(N)C(c4cc(F)c(F)cc4F)C3)ncn2)c1 (stereo unspecified)
Cmax [3]: 1270 ng/mL | half-life [1]: > 3 h | CL/F [5]: 12.2 mL/min/kg | Vdss (Rattus norvegicus [6]): 1.77 L/kg | AUC (Rattus norvegicus [7]): 3140 ng·h/mL | bioavailability [8]: 42% | half-life [2]: > 3 h | half-life [9]: 3.5 h

NC1CN(c2nccc(-c3ccccc3)n2)CC1c1ccc(Cl)cc1Cl (racemic)
half-life [1]: > 3 h | half-life [2]: > 3 h
